In brackets after ≈: the same amount, converted by molar mass. One block for each molecule: values may come before it. Activity calls are given as the source filed them. The rule behind the calls is not given here.
Experiments:
[1] = test system: MIA PaCa-2; test: Antiproliferative activity against human MIA PaCa-2 cells assessed as cell viability measured after 72 hrs by MTT assay; type: functional, cell-based; conditions: MIA PaCa-2, 72 h
How it was run: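 MIA PaCa-2 pancreatic cancer cells; EC50 values determined in triplicate.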

[2] = Metabolic stability in mouse plasma assessed as parent compound remaining measured after 6 hrs by LC-MS/MS analysis; type: ADME, cell-free; conditions: read-out: Stability
[3] = Metabolic stability in human plasma assessed as parent compound remaining measured after 6 hrs by LC-MS/MS analysis; type: ADME, cell-free; conditions: read-out: Stability
[4] = Thermodynamic aqueous solubility of the compound at pH 7.4 measured after 48 hrs by UV-spectrometry method; type: physicochemical; conditions: read-out: Therm_solubility
[5] = Cytotoxicity against human ARPE-19 cells assessed as cell viability measured after 72 hrs by MTT assay; type: toxicity, cell-based
[6] = test system: ARPE-19; test: Induction of autophagy in human ARPE-19 cells assessed as increase in LC3-2 conversion at 10 uM measured after 4 hrs by Western blot analysis; type: functional, cell-based
How it was run: (§1)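 ARPE-19 cells treated 4 h in complete medium without starvation with increasing concentrations (10, 25, 50 μM) or DMSO. LC3 detected by Western blot; LC3-II/actin ratio expressed as fold increase over DMSO control, n = 3.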

[7] = test system: ARPE-19; test: Induction of autophagy in human ARPE-19 cells assessed as increase in LC3-labeled punctae at 25 uM measured after 4 hrs by immunofluorescence analysis relative to control; type: functional, cell-based
How it was run: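 ARPE-19 cells treated 4 h at 25 μM in complete medium without starvation, or with DMSO. LC3 punctae detected by immunofluorescence, with CD63 as late endosomal/lysosomal marker.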

[8] = test system: ARPE-19; test: Induction of autophagy in human ARPE-19 cells assessed as fold increase in LC3 turnover at 50 uM measured after 4 hrs by Western blot analysis; type: functional
How it was run: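 ARPE-19 human retinal pigment epithelial cells exposed 4 h to compound or DMSO in complete medium without starvation. LC3 conversion read by Western blot as LC3-II/actin ratio and expressed as fold increase over DMSO control, n = 3.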

[9] = test system: ARPE-19; test: Induction of autophagy in human ARPE-19 cells assessed as increase in LC3-2 conversion at 25 to 50 uM measured after 4 hrs by Western blot analysis; type: functional, cell-based; conditions: dose 25-50 µM; how it was run: as §1
[10] = test system: ARPE-19; test: Induction of autophagy in human ARPE-19 cells assessed as increase in LC3-2 conversion measured after 4 hrs by Western blot analysis; type: functional, cell-based; conditions: dose 25-50 µM; how it was run: as §1
[11] = test system: ARPE-19; test: Reduction in autophagic flux in human ARPE-19 cells at 25 uM incubated for 4 hrs in complete medium in presence of bafilomycin; type: functional, cell-based
How it was run: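 ARPE-19 cells in full medium with 100 nM bafilomycin plus compound or DMSO. Autophagic flux read as LC3-II by Western blot.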

[12] = target: T1, mTORC1 (Homo sapiens) (UniProt P42345+Q8N122+Q9BVC4); test: Inhibition of mTORC1 in human ARPE19 cells at 10 to 50 uM measured after 4 hrs by Western blot analysis related to control; type: cell-based; conditions: ARPE-19, dose 10-50 µM
T1 sequence (Q8N122 whole entry, looked up, other chains not shown): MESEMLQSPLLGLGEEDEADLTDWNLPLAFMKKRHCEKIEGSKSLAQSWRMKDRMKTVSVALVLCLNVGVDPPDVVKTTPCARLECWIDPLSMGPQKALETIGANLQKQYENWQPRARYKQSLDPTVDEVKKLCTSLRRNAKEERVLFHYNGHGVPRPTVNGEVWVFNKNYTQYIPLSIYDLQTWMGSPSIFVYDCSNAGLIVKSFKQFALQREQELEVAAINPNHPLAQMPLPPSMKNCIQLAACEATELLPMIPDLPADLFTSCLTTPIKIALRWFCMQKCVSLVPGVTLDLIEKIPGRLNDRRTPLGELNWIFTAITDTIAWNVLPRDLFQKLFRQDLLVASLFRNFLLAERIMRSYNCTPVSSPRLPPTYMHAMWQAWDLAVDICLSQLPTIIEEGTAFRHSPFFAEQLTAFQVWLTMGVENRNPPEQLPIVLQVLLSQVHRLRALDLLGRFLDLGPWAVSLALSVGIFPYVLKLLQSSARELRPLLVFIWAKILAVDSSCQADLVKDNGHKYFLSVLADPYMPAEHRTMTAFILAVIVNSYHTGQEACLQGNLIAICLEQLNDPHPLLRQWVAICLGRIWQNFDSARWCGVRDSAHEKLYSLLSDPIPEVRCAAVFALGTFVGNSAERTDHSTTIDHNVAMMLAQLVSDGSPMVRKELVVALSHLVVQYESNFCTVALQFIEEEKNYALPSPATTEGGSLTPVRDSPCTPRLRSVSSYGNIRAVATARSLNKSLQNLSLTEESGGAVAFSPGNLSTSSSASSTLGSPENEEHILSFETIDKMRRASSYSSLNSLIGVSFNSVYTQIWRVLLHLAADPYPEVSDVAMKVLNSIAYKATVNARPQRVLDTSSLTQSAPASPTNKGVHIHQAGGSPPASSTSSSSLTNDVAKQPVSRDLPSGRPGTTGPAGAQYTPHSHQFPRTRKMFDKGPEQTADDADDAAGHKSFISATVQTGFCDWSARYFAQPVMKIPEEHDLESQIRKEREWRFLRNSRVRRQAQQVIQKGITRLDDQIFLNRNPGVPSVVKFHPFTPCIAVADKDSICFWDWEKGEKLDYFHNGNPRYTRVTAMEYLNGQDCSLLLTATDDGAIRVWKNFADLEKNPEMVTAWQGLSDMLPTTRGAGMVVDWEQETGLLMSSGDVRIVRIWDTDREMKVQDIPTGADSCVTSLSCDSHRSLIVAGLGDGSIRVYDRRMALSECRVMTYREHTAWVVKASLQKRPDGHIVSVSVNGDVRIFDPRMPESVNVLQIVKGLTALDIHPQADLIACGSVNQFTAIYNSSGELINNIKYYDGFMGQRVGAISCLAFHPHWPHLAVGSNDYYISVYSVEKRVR
T1 sequence (Q9BVC4 whole entry, looked up, other chains not shown): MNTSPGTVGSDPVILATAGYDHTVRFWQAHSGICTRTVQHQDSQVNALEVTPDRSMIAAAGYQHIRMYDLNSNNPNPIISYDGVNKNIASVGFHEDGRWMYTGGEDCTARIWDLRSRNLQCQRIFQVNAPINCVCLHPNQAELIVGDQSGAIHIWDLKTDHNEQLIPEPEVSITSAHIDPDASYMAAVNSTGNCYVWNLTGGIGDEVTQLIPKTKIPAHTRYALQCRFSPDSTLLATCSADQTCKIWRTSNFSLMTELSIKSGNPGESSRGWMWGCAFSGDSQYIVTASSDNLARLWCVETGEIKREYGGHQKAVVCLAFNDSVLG
How it was run: (§2)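 ARPE-19 cells treated 4 h without starvation with increasing concentrations or DMSO. Basal mTORC1 activity measured by Western blot as phosphorylated P70/total P70, with DMSO set to 100%.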

[13] = target: T1, mTORC1 (Homo sapiens); test: Inhibition of mTORC1 in human ARPE19 cells measured after 4 hrs by Western blot analysis; type: cell-based; conditions: ARPE-19, dose 10-50 µM; how it was run: as §2
[14] = target: T1, mTORC1 (Homo sapiens); test: Inhibition of mTORC1 in human ARPE19 cells assessed as decrease in P70/total P70 phosphorylation level at 10 uM measured after 4 hrs by Western blot analysis; type: cell-based; conditions: ARPE-19; how it was run: as §2
[15] = test system: ARPE-19; test: Induction of autophagy in human ARPE-19 cells assessed as LC3 level at 25 uM measured after 4 hrs under starvation/refeed condition by immunofluorescence analysis; type: functional, cell-based
How it was run: (§3)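 ARPE-19 cells starved 4 h in EBSS, then refed 1 h in complete medium containing 25 μM compound or DMSO. LC3 punctae imaged by immunofluorescence, with CD63 co-stain.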

[16] = test system: ARPE-19; test: Induction of autophagy in human ARPE-19 cells assessed as LC3 accumulation at 25 to 50 uM measured after 4 hrs under refeed condition by immunofluorescence analysis; type: functional, cell-based; conditions: dose 25-50 µM
[17] = test system: ARPE-19; test: Induction of autophagy in human ARPE-19 cells assessed fold increase in LC3 turnover at 10 uM pretreated measured after 1 hr under refeed condition by Westernblot analysis; type: functional
How it was run: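 ARPE-19 cells pretreated 30 min with 10 μM compound or DMSO, starved 4 h in EBSS, then refed 1 h in complete medium with compound or DMSO. LC3-II/actin quantified by Western blot and expressed as fold increase over DMSO control, n = 3.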

[18] = test system: ARPE-19; test: Induction of autophagy in human ARPE-19 cells assessed as appearance of LC3 non-uniformed shapes at 25 uM pretreated for 30 mins with cells followed by incubation for 4 hrs under starvation condition by immunofluorescence analysis; type: functional, cell-based; conditions: time 4.5 hrs
How it was run: (§4)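 ARPE-19 cells starved 4 h in EBSS with 25 μM compound or DMSO. LC3-labeled structures imaged by immunofluorescence, with CD63 as late endosomal/lysosomal marker.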

[19] = test system: ARPE-19; test: Induction of autophagy in human ARPE-19 cells assessed as LC3 enlarged structures at 25 uM pretreated for 30 mins with cells followed by incubation for 4 hrs under starvation condition by immunofluorescence analysis; type: functional, cell-based; conditions: time 4.5 hrs; how it was run: as §4
[20] = test system: ARPE-19; test: Induction of autophagy in human ARPE-19 cells assessed as decrease in LC3-2/actin ratio at 10 uM pretreated for 30 mins with cells followed by incubation for 4 hrs under starvation condition by Western blot analysis; type: functional, cell-based; conditions: time 4.5 hrs
How it was run: (§5)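 ARPE-19 cells pretreated 30 min at 10 μM (or DMSO). Then 4 h with compound in EBSS starvation medium, or in EBSS with 100 nM bafilomycin. LC3-II/actin quantified by Western blot as fold of DMSO control, n = 3.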

[21] = test system: ARPE-19; test: Induction of autophagy in human ARPE-19 cells assessed as decrease in LC3-2/actin ratio at 10 uM pretreated for 30 mins with cells followed by incubation for 4 hrs under starvation condition in presence of bafilomycin by Western blot analysis; type: functional, cell-based; conditions: time 4.5 hrs; how it was run: as §5
[22] = Metabolic stability in mouse plasma assessed as parent compound remaining measured after 24 hrs by LC-MS/MS analysis; type: ADME, cell-free; conditions: read-out: Stability
[23] = Metabolic stability in human plasma assessed as parent compound remaining measured after 24 hrs by LC-MS/MS analysis; type: ADME, cell-free; conditions: read-out: Stability
[24] = target: T1, mTORC1 (Homo sapiens); test: Inhibition of mTORC1 reactivation in human ARPE-19 cells assessed as reduction of 4E-BP1 phosphorylation at 10 uM preincubated for 4 hrs under starvation/refeed condition measured after 1 hr in complete medium by Western blot analysis; type: cell-based; conditions: time 5.0 hrs
How it was run: (§6)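 ARPE-19 cells starved 4 h in EBSS, then refed 1 h in complete medium with 10 μM compound or DMSO. mTORC1 reactivation read by Western blot as phosphorylation of P70 and 4EBP1.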

[25] = target: T1, mTORC1 (Homo sapiens); test: Inhibition of mTORC1 reactivation in human ARPE-19 cells assessed as reduction of P70 phosphorylation at 10 uM preincubated for 4 hrs under starvation/refeed condition measured after 1 hr in complete medium by Western blot analysis; type: cell-based; conditions: time 5.0 hrs; how it was run: as §6
[26] = test system: ARPE-19; test: Induction of autophagy in human ARPE-19 cells assessed as appearance of abnormal punctae at 25 uM measured after 1 hr under starvation/refeed condition by immunofluorescence analysis; type: functional, cell-based; how it was run: as §3
[27] = target: T1, mTORC1 (Homo sapiens); test: Inhibition of mTORC1 reactivation in human ARPE-19 cells at 25 to 50 uM preincubated for 4 hrs under starvation/refeed condition measured after 1 hr in complete medium by Western blot analysis; type: cell-based; conditions: dose 25-50 µM, time 5.0 hrs
[28] = test system: ARPE-19; test: Inhibition of autophagy in human ARPE-19 cells assessed as fold decrease in LC3 turnover at 10 uM pretreated for 30 mins with cells followed by incubation for 4 hrs under starvation condition by Western blot analysis; conditions: time 4.5 hrs

- EC50 [1]: > 100 µM
Compound: Cc1nn(Cc2ccc(C(N)=O)cc2)c(C)c1NC(=O)c1ccc(COc2ccccc2)cc1

- EC50 [1]: 20 µM
Compound: Fc1ccc(CNc2ncnc3ccc(F)cc23)cc1

- EC50 [1]: 0.0015 µM
Compound: Nc1ccn([C@@H]2O[C@H](CO)[C@@H](O)C2(F)F)c(=O)n1 [GEMCITABINE]

- EC50 [1]: 10 µM
Compound: CNC(=O)c1cccc(Cn2nc(C)c(NC(=O)c3ccc(COc4ccccc4C(F)(F)F)cc3)c2C)c1

- EC50 [1]: 14 µM
Compound: CNC(=O)c1cccc(Cn2nc(C)c(NC(=O)c3ccc(COC4CCCCC4)cc3)c2C)c1

- EC50 [1]: 27 µM
Compound: C#Cc1cccc(Nc2ncnc3cc(OCCOC)c(OCCOC)cc23)c1 [ERLOTINIB]

- EC50 [1]: > 100 µM
Compound: Cn1cnc(N)c2ncnc1-2 [3-METHYLADENINE]

- EC50 [1]: 42 µM
Compound: Cc1nn(Cc2ccccc2C(N)=O)c(C)c1NC(=O)c1ccc(COc2ccccc2)cc1

- EC50 [1]: 6.3 µM
Compound: CNC(=O)c1cccc(Cn2nc(C)c(NC(=O)c3ccc(COc4ccccc4Cl)cc3)c2C)c1

Compound: CNC(=O)c1cccc(Cn2nc(C)c(NC(=O)c3ccc(COc4ccc(C(F)(F)F)cc4C)cc3)c2C)c1
- EC50 [1]: 0.62 µM
- remaining at 6 h [2]: 88%
- remaining at 6 h [3]: 98%
- solubility thermodynamic at 48 h [4]: 166 µM (≈ 91.4 µg/mL)
- EC50 at 72 h [5]: 7.1 µM
- Activity [6]: Active
- Activity [7]: Active
- fold change (FC) [8]: 3.3
- Activity [9]: Active
- Activity [10]: Dose-Dependent Effect
- Activity [11]: inactive
- inhibition [12]: 78%
- inhibition [13]: Dose-Dependent Effect
- inhibition [14]: Active
- Activity [15]: Active
- Activity [16]: Active
- fold change (FC) [17]: 1.7
- Activity [18]: Active
- Activity [19]: Active
- Activity [20]: Active
- Activity [21]: inactive
- remaining at 24 h [22]: 93%
- remaining at 24 h [23]: 100%
- Activity [24]: Active
- Activity [25]: Active
- Activity [26]: Active
- Activity [27]: Active
- fold change (FC) [28]: 1.7

- EC50 [1]: 8.5 µM
Compound: CNC(=O)c1cccc(Cn2nc(C)c(NC(=O)c3ccc(COc4ccccc4OC)cc3)c2C)c1

- EC50 [1]: 11 µM
Compound: CCNC(=O)c1cccc(Cn2nc(C)c(NC(=O)c3ccc(COc4ccccc4)cc3)c2C)c1

- EC50 [1]: 2.6 µM
Compound: CNC(=O)c1cccc(Cn2nc(C)c(NC(=O)c3ccc(COc4ccc(C)cc4)cc3)c2C)c1

- EC50 [1]: 6.2 µM
Compound: CNC(=O)c1cccc(Cn2nc(C)c(NC(=O)c3ccc(COc4ccccc4)cc3)c2C)c1
